“Also recorded” adds a separate entry of the source. Where two headings read alike, the source gives them in different places.
Experiments:
[1] = system: L. infantum promastigotes; assay: Anti-L. infantum promastigotes drug test; format: cell-based, Leishmania infantum; settings: 48 h; for parasite-killing effect on promastigotes: data not shown
Summary of the method: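 Promastigotes from a 4-day culture, 1 × 10^5/well, exposed to increasing concentrations for 48 h at 26 °C. Amphotericin B 0.25 μM as positive control. Cells lysed (1% Triton X-100, 2.9% sodium citrate), then 5 mM p-nitrophenyl phosphate added for 2 h at 37 °C. Stopped with 1 N NaOH and read at OD 405 nm. Inhibition calculated versus untreated controls.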

[2] = system: BS forms of T.brucei; settings: read-out: IC50 BS forms of T.brucei; ref Chambers et al., 2008; cited from earlier work
[3] = system: T. brucei brucei 427 strain, bloodstream stage; assay: Screening of drugs against T. brucei; format: cell-based, Trypanosoma brucei brucei; settings: for IC50: Trypanosoma brucei
Summary of the method: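 Strain 427 bloodstream forms in HMI-9 were pelleted (900 g, 10 min) and seeded at 5 × 10^5/well in warm medium with serial dilutions, in triplicate. Suramin 100 μM as positive control. After 24 h, Alamar Blue added and incubated 4 h at 37 °C. Fluorescence read at Ex 530/Em 590 nm. Inhibition versus untreated; IC50 from sigmoidal variable-slope fit.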

[4] = system: P. falciparum 3D7 intraerythrocytic stage; assay: P. falciparum growth inhibition assay; format: cell-based, Plasmodium falciparum; settings: for IC50: 3D7, 48 h, read-out: IC50 P. falciparum
Summary of the method: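 Sorbitol-synchronized 3D7 rings in RBCs at 3% hematocrit, 0.8% parasitemia. Exposed 48 h at 37 °C (5% CO2, 2% O2, 93% N2), in triplicate. Chloroquine 80 nM as reference. Parasitemia measured by flow cytometry after SYTO 11 staining, with uninfected and untreated infected controls. Values standardized to chloroquine; inhibition versus untreated; IC50 from sigmoidal variable-slope fit.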

[5] = system: L. mexicana promastigotes; settings: concentrations as high as 0.5 mM; ref Turrens and Cazzulo, 1987; cited from earlier work
[6] = system: T. cruzi epimastigotes; settings: read-out: IC50 T. cruzi epimastigotes; ref Turrens, 1986; cited from earlier work
[7] = system: T. cruzi intracellular amastigotes; assay: Drug test on intracellular amastigotes of T. cruzi; format: cell-based, Trypanosoma cruzi; settings: 72 h; for inhibition of T. cruzi amastigote numbers (highest reduction): concentration not given; for IC50: Trypanosoma cruzi, Vero; for antitrypanosomal activity on T. cruzi: data not shown
Summary of the method: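 Gamma-irradiated (2200 rad) Vero cells, 3.6 × 10^4/well, plated overnight at 37 °C, 5% CO2. […] Serial dilutions added for 72 h, in quadruplicate, with benznidazole 2 μM as control. Fluorescence read at Ex 544/Em 612 nm. Inhibition versus infected untreated wells; IC50 from sigmoidal variable-slope fit.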

[8] = system: L. infantum intra-macrophage amastigotes; assay: Drug test on L. infantum intra-macrophage amastigotes; format: cell-based, Leishmania infantum; settings: for decrease of number of intracellular amastigotes / reduction of percentage of infected macrophages: highest non-cytotoxic dose; for IC50: Leishmania infantum, U-937, 48 h, read-out: IC50 (parasite-killing activity, L. infantum intracellular amastigotes)
Summary of the method: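 U937 cells were PMA-differentiated (50 nM, 48 h) and infected with 6-day metacyclic promastigotes at 10:1 for 24 h, then washed. Infected cells (5 × 10^4) were treated for 48 h in chamber slides, in duplicate, at concentrations non-toxic to macrophages (MTT, 48 h). Meglumine antimoniate 273 μM as control. Methanol-fixed, Giemsa-stained; 200 cells counted for infected macrophages and amastigotes.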

[9] = system: T. brucei; settings: read-out: IC50 T. brucei; different T. brucei strain; ref Barquilla et al., 2008; cited from earlier work
[10] = ref Schaefer et al., 2012; cited from earlier work
[11] = system: T. brucei; settings: ref Barnard et al., 1993; cited from earlier work
[12] = ref Barnard et al., 1993; cited from earlier work
[13] = 24 h, read-out: IC50 T. brucei Bloodstream stage
[14] = 24 h, read-out: IC50 T. brucei brucei
[15] = read-out: IC50 T. cruzi amastigotes
[16] = read-out: IC50 T. cruzi intracelular amastigotes

Compound: C[C@@H]1[C@H](O)[C@@H](C)/C=C/C=C/C=C/C=C/C=C/C=C/C=C/[C@H](O[C@@H]2O[C@H](C)[C@@H](O)[C@H](N)[C@@H]2O)C[C@@H]2O[C@](O)(C[C@@H](O)C[C@@H](O)[C@H](O)CC[C@@H](O)C[C@@H](O)CC(=O)O[C@H]1C)C[C@H](O)[C@H]2C(=O)O [AmB, amphotericyn B]
- survival rate of L. infantum promastigotes ([1]; 0.25 μM): 36%

Compound: O=C(O)c1nn(Cc2ccc(Cl)cc2Cl)c2ccccc12 [LND, lonidamine]
- IC50 [2]: 50 µM
- parasite-killing activity on T. brucei ([3]; 24 h, concentration not given): 97.7%
- IC50 [3, 13]: 26.8 µM
- IC50 [3, 14]: 26.8 µM
- concentration of peak antimalarial activity ([4]; 48 h): 300 µM
- IC50 ([4]; Plasmodium falciparum): 209 µM
- effect on L. mexicana promastigotes [5]: only a leishmaniostatic effect was observed
- IC50 [6]: 80 µM
- effect on L. infantum promastigote survival [1]: did not detectably impair; also recorded: no effect was detected
- inhibition of T. cruzi amastigote numbers (highest reduction) [7]: 99.4%
- IC50 [7, 15]: 82.4 µM
- IC50 [7, 16]: 82.4 µM

Compound: CO[C@H]1C[C@@H]2CC[C@@H](C)[C@@](O)(O2)C(=O)C(=O)N2CCCC[C@H]2C(=O)O[C@H]([C@H](C)C[C@@H]2CC[C@@H](O)[C@H](OC)C2)CC(=O)[C@H](C)/C=C(\C)[C@@H](O)[C@@H](OC)C(=O)[C@H](C)C[C@H](C)/C=C/C=C/C=C/1C [SIR, sirolimus]
- concentration achieving complete clearance of cultured T. brucei brucei ([3]; 24 h): 6.85 µM
- IC50 [3, 13]: 2.14 µM
- P. falciparum growth inhibition ([4]; 48 h): growth inhibition values close to those obtained by CQ
- IC50 ([4]; Plasmodium falciparum): ~2.5 µM
- effect on parasite burden and infected macrophages ([8]; 10 μM, data not shown): modest increase of the parasite burden and number of infected macrophages
- anti-parasitic effect on L. infantum intra-macrophage amastigotes ([8]; 48 h, data not shown): did not show any parasiticidal effect; also recorded: increase of parasite load
- IC50 [9]: 0.152 µM
- effect on L. infantum promastigote survival [1]: did not detectably impair
- antitrypanosomal activity on T. cruzi [7]: did not show consistent antitrypanosomal activity; also recorded: did not affect the viability

Compound: Cc1ccc(C(=O)Nc2ccc(S(=O)(=O)O)c3cc(S(=O)(=O)O)cc(S(=O)(=O)O)c23)cc1NC(=O)c1cccc(NC(=O)Nc2cccc(C(=O)Nc3cc(C(=O)Nc4ccc(S(=O)(=O)O)c5cc(S(=O)(=O)O)cc(S(=O)(=O)O)c45)ccc3C)c2)c1 [SUR, suramin]
- parasite clearance, T. brucei ([3]; 100 μM, control drug): 96%

Compound: O=C(O)C(Cl)Cl [DCA, dichloroacetic acid]
- concentration achieving complete clearance of cultured T. brucei brucei ([3]; 24 h): 12500 µM
- IC50 [3, 13]: 1240 µM
- P. falciparum growth inhibition ([4]; 48 h): growth inhibition values close to those obtained by CQ
- decrease of number of intracellular amastigotes ([8]; 25 mM, 48 h): 90.7%
- reduction of percentage of infected macrophages ([8]; 25 mM, 48 h): 74.4%
- IC50 [8]: 632 µM
- effect on L. infantum promastigote survival [1]: did not detectably impair
- IC50 [7, 15]: 25800 µM
- IC50 [7, 16]: 25800 ± 59 µM
- inhibition of T. cruzi amastigotes, highest value ([7]; high concentrations (up to 100 mM)): 74.1%

Compound: O=C(O)C(=O)CBr [3BP, 3-bromopyruvic acid]
- safety in rodents [10]: apparently being safe in rodents, where only a reduction in body weight was recorded
- parasite-killing activity on T. brucei ([3]; 24 h, concentration not given): 93.2%
- IC50 [3, 13]: 76.6 µM
- IC50 [3, 14]: 76.6 µM
- P. falciparum growth inhibition ([4]; 48 h): slight effect on parasite growth inhibition; also recorded: no efficacy
- decrease of number of intracellular amastigotes ([8]; 75 μM, 48 h): 78.3%
- reduction of percentage of infected macrophages ([8]; 75 μM, 48 h): 48.4%
- IC50 [8]: 24.9 µM
- concentration inhibiting motility and growth of T. brucei [11]: 13.4 µM
- parasite-killing effect on promastigotes ([1]; 37 μM): slight parasite-killing effect
- antitrypanosomal activity on T. cruzi [7]: did not show consistent antitrypanosomal activity; also recorded: no efficacy
- toxicity in humans [12]: toxicity in humans

Compound: O=CC[C@@H](O)[C@H](O)[C@H](O)CO [2DG, 2-deoxy-D-glucose]
- parasite-killing activity on T. brucei ([3]; 24 h): No parasite-killing activity was detected
- P. falciparum growth inhibition ([4]; 48 h): growth inhibition values close to those obtained by CQ
- parasite-killing effect on promastigotes ([1]; 0.2 mM): slight parasite-killing effect
- inhibition of T. cruzi amastigote numbers (highest reduction) [7]: 89.3%
- IC50 [7, 16]: 7270 ± 0.47 µM

Compound: CCN(CC)CCCC(C)Nc1ccnc2cc(Cl)ccc12 (stereo not drawn) [CQ, chloroquine]
- inhibition at 0.08 µM ([4]; Plasmodium falciparum, 3D7, read-out: parasite growth inhibition): > 90%

Compound: CN(C)C(=N)N=C(N)N [MET, metformin]
- parasite elimination, T. brucei ([3]; 20 mM, 24 h): 57%
- IC50 [3, 13]: 17300 ± 15 µM
- P. falciparum growth inhibition ([4]; 48 h): growth inhibition values close to those obtained by CQ
- effect on L. infantum promastigote survival [1]: did not detectably impair
- IC50 [7, 15]: 18500 µM
- IC50 [7, 16]: 18500 ± 18 µM

— publication PMC7452664 (International Journal for Parasitology: Drugs and Drug …, 2020)
